Reference: ChEMBL document CHEMBL4334439, “Discovery, Optimization, and Target Identification of Novel Potent Broad-Spectrum Antiviral Inhibitors” (J Med Chem, 2019)
The source made the active and inactive calls. The calls are words filed in the database; no cut-off is given here.

Assays:
[1] = Selectivity index, ratio of CC50 for African green monkey Vero cells to EC50 for SFTSV infected in African green monkey Vero cells; assay type: toxicity; details: read-out: Ratio CC50/EC50
Summary of the method: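 Vero cells infected with SFTSV at MOI 0.01; virus titre measured 4 days after infection. The cytotoxicity arm used 1×10^4 cells/well with 48 h of serially diluted compound, then a WST-1 absorbance read (OD450/OD630) for CC50. SI is CC50/EC50.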

Hepatitis C virus [2] = test: Antiviral activity against EGFP-fused HCV JFH-1 harboring K78E/E2-G451R/NS3-M260K/NS5A-T462I mutation infected in human Huh7.5.1 cells assessed as combination index after 2 days in presence of sofosbuvir by qRT-PCR analysis; assay type: functional, Hepacivirus hominis
Summary of the method: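 In HCVcc-infected Huh7.5.1 cells (1×10^4/well, overnight, 37 °C), compound was given at various concentrations alone or with the named approved antiviral. After 2 days HCV RNA was quantified by qRT-PCR to derive the combination index.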

[3] = Cytotoxicity against human RD cells infected with EV71 assessed as decrease in cell viability after 48 hrs by WST1 assay; assay type: cell-based
Summary of the method: (§1)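 Cells seeded at 1 × 10^4 per well and cultured overnight at 37 °C, then incubated 48 h with serially diluted compounds. Viability read with WST-1 reagent as absorbance at OD450/OD630.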

Hepatitis C virus [4] = test: Antiviral activity against EGFP-fused HCV JFH-1 harboring K78E/E2-G451R/NS3-M260K/NS5A-T462I mutation infected in human Huh7.5.1 cells assessed as reduction in viral RNA level after 2 days in presence of sofosbuvir by qRT-PCR analysis; assay type: functional, organism-based; details: Hepacivirus hominis
Summary of the method: (§2)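 Huh7.5.1 cells at 1×10^4/well, grown overnight at 37 °C. HCVcc was mixed with serially diluted compound (top 30 or 6 μM), given alone or with the named drug, and added to the cells. Viral RNA was read by qRT-PCR after 2 days. EC50 is the concentration giving 50% RNA reduction.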

[5] = Selectivity index, ratio of CC50 for human RD cells to EC50 for EV71(FY)-Luc infected in human RD cells; assay type: toxicity, cell-based; details: read-out: Ratio CC50/EC50
Summary of the method: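 RD cells seeded at 1×10^4/well and cultured overnight, then infected with EV71(FY)-Luc at MOI 1 and treated with compound straight away. EC50 is the 50% drop in luminescence or RNA. CC50 comes from a 48 h serial-dilution exposure at 1×10^4 cells/well, read by WST-1 (OD450/OD630).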

[6] = Inhibition of C-terminal 6-His tagged recombinant human DHODH N-terminal domain delta29 mutant expressed in Escherichia coli BL21(DE3) using dihydroorotate as substrate measured every 30 secs for 6 mins by DCIP dye based assay
Summary of the method: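 Enzyme purified by HisTrap then size exclusion. Reaction started with 500 μM dihydroorotate. DCIP decrease read at 600 nm. Inhibition = (1 − Vi/V0) × 100. IC50 from 8–9 concentrations in triplicate by sigmoidal fit.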

Hepatitis C virus [7] = test: Antiviral activity against EGFP-fused HCV JFH-1 harboring K78E/E2-G451R/NS3-M260K/NS5A-T462I mutation infected in human Huh7.5.1 cells assessed as reduction in viral RNA level after 2 days in presence of boceprevir by qRT-PCR analysis; assay type: functional, organism-based; details: Hepacivirus hominis; summary of the method: as §2
[8] = Cytotoxicity against human Huh7.5.1 cells assessed as decrease in cell viability after 48 hrs by WST1 assay; assay type: cell-based; summary of the method: as §1
Hepatitis C virus [9] = test: Antiviral activity against EGFP-fused HCV JFH-1 harboring K78E/E2-G451R/NS3-M260K/NS5A-T462I mutation infected in human Huh7.5.1 cells assessed as reduction in viral RNA level after 2 days in presence of IFNalpha by qRT-PCR analysis; assay type: functional, organism-based; details: Hepacivirus hominis; summary of the method: as §2
[10] = target: T1, Membrane protein MLC1 (Homo sapiens) (UniProt Q15049); test: Binding affinity to MLC1 in human Huh7.5.1 cell lysate infected with HCV at 0.1 to 10 uM incubated for 1 hr followed by 10000 mJ/cm2 UV irradiation for 10 mins and subsequent addition of biotin-N3 measured after 1 hr by ABPP Gel-based by LC/MS/MS analysis; assay type: subcellular
T1 sequence (whole entry): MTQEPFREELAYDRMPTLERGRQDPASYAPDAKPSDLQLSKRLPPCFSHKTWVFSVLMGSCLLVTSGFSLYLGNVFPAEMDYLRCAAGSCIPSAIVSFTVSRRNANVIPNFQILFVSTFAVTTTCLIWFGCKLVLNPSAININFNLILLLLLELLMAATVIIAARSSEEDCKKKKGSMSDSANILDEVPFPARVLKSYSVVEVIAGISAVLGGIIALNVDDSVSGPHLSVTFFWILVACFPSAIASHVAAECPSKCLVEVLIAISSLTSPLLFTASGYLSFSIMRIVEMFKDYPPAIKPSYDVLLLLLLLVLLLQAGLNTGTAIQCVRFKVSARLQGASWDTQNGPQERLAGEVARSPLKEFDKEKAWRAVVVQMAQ

[11] = target: T2, Sialate O-acetylesterase (Homo sapiens) (UniProt Q9HAT2); test: Binding affinity to SIAE in human Huh7.5.1 cell lysate infected with HCV at 0.1 to 10 uM incubated for 1 hr followed by 10000 mJ/cm2 UV irradiation for 10 mins and subsequent addition of biotin-N3 measured after 1 hr by ABPP Gel-based by LC/MS/MS analysis; assay type: subcellular
T2 sequence (whole entry): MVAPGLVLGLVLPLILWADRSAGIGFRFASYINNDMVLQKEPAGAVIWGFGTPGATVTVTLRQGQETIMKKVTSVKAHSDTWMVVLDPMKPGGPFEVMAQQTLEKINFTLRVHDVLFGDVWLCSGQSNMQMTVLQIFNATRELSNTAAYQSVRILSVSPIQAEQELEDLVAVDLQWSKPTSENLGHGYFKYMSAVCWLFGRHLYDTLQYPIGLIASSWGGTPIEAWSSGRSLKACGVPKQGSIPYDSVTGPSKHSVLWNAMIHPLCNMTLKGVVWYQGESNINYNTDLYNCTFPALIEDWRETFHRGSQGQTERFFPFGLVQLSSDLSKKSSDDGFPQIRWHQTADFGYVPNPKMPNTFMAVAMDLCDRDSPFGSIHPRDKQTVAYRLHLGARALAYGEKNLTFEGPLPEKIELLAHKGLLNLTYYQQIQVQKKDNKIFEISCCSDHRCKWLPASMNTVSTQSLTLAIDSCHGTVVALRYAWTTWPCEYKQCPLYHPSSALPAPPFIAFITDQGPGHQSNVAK
Summary of the method: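 ABPP: Huh7.5.1 cells HCV-infected 2 days were lysed by sonication in PBS with protease inhibitors (~1.5 mg/ml protein). Photo-probe at 1.0–10.0 μM was UV-crosslinked (350 nm, 10000 mJ/cm2, 10 min), then clicked to biotin-N3 (CuSO4/TBTA/TCEP, 1 h RT). Proteins were precipitated, avidin pull-down, washed with SDS, urea, PBS; LC-MS/MS versus negative-probe, competitor and DMSO groups.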

[12] = Selectivity index, ratio of CC50 for human Huh7.5.1 cells to EC50 for EGFP-fused HCV JFH-1 harboring K78E/E2-G451R/NS3-M260K/NS5A-T462I mutant infected in human Huh7.5.1 cells; assay type: toxicity, cell-based; details: read-out: Ratio CC50/EC50

Q: Which selectivity ratio [1] does the source give for CCN(CC)c1ccc(Oc2ccc(-c3[nH]c4cccc(F)c4c(=O)c3C)cc2F)cc1 here?
A: > 8

Q: And the CI (Hepatitis C virus [2])?
A: >50

Q: And the CC50 at 48 h [3]?
A: > 2500 nM

Q: What about the Activity (Hepatitis C virus [4]) of the same molecule?
A: Dose-dependent effect

Q: And the selectivity ratio [5]?
A: > 625

Q: And the IC50 [6]?
A: 60 nM

Q: What about the Activity (Hepatitis C virus [7]) of the same molecule?
A: Dose-dependent effect

Q: And the CC50 at 48 h [8]?
A: > 2500 nM

Q: What about the Activity (Hepatitis C virus [9]) of the same molecule?
A: Dose-dependent effect

Q: And the Activity [10]?
A: Active

Q: What about the Activity [11] of the same molecule?
A: Active

Q: And the selectivity ratio [12]?
A: > 416
